# In ChEMBL document CHEMBL1152757, “Stereoselective synthesis and biological evaluation of syn-1-amino-3-[18F]fluorocyclobutyl-1-carboxylic acid as a potential positron emission tomography brain tumor imaging agent” (Bioorg Med Chem, 2009):
# Assays:
# Assay type in all cases: ADME, cell-based
# Conditions in all cases: 0.5 h
# [1] = test system: 9L; experiment: Drug uptake in rat 9L cells assessed as intracellular accumulation after 30 mins measured per 5 x 10^5 cells by gamma-counter
# Outline: (§1)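 9L cells were grown in DMEM with 10% FCS and penicillin/streptomycin, then trypsinized and washed twice in HBSS. About 5 × 10^5 cells received 5 µCi tracer in amino acid-free HBSS for 30 min at 37 °C, without or with 10 mM BCH (L-type inhibitor). Cells were centrifuged and rinsed twice with ice-cold HBSS, then gamma-counted with decay correction. Uptake expressed as % of standard per 5 × 10^5 cells. Triplicates, 1-way ANOVA.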
# [2] = test system: 9L; experiment: Drug uptake in rat 9L cells assessed as intracellular accumulation after 30 mins measured per 5 x 10^5 cells by gamma-counter in presence of 2-aminobicyclo[2.2.1]-heptane-2-carboxylic acid; outline: as §1
# [3] = test system: 9L; experiment: Drug uptake in rat 9L cells assessed as intracellular accumulation after 30 mins measured per 5 x 10^5 cells by gamma-counter in presence of alanine-cysteine-serine
# Outline: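 9L rat gliosarcoma cells were grown in DMEM with 10% fetal calf serum and penicillin/streptomycin at 37 °C under 5% CO2, trypsinized and washed in HBSS. About 5 × 10^5 cells were incubated with 5 µCi tracer in amino-acid-free HBSS with 10 mM ACS (equimolar Ala/Cys/Ser) for 30 min at 37 °C, run in triplicate. Cells were centrifuged and rinsed twice with ice-cold HBSS, then gamma counted with decay correction. Results are % of standard per 5 × 10^5 cells.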
compound,measurement,setting,value
N[C@]1(C(=O)O)C[C@@H]([18F])C1 [FLUCICLOVINE F18],Drug uptake,[1],12.3 %ID
same,Drug uptake,[2],2.9 %ID
same,Drug uptake,[3],0.18 %ID
